Laboratory results reported in ChEMBL document CHEMBL4814057, “4-4-(Anilinomethyl)-3-[4-(trifluoromethyl)phenyl]-1H-pyrazol-1-ylbenzoic acid derivatives as potent anti-gram-positive bacterial agents” (Eur J Med Chem, 2021).
Converted amounts (≈) assume the structure as drawn. The source made the active and inactive calls. The calls are words filed in the database; no cut-off is given here.

Legend:
Staphylococcus aureus [1] = experiment: Inhibition of protein synthesis in Staphylococcus aureus ATCC 29213 at 8 times MIC measured by liquid scintillation counter; format: functional
Staphylococcus aureus [2] = experiment: Antimicrobial activity against methicillin-resistant Staphylococcus aureus ATCC 33592 assessed as bacterial growth inhibitions by CLSI protocol based microdilution method; format: functional
Staphylococcus aureus [3] = experiment: Antimicrobial activity against antibiotic-resistant Staphylococcus aureus BM-2312 assessed as bacterial growth inhibitions by CLSI protocol based microdilution method; format: functional
Enterococcus faecium = experiment: Antimicrobial activity against vancomycin-resistant Enterococcus faecium ATCC 700221 assessed as bacterial growth inhibitions by CLSI protocol based microdilution method; format: functional
Staphylococcus aureus [4] = experiment: Antimicrobial activity against methicillin-susceptible Staphylococcus aureus ATCC 25923 assessed as bacterial growth inhibitions by CLSI protocol based microdilution method; format: functional
Bacillus subtilis = experiment: Antimicrobial activity against Bacillus subtilis ATCC 6623 assessed as bacterial growth inhibitions by CLSI protocol based microdilution method; format: functional
Procedure, shortened: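 Broth microdilution starting at 50 µg/ml with 2-fold serial dilutions; run in triplicate.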

Staphylococcus aureus [5] = experiment: Antimicrobial activity against methicillin-resistant Staphylococcus aureus ATCC 700699 assessed as bacterial growth inhibitions by CLSI protocol based microdilution method; format: functional
Staphylococcus aureus [6] = experiment: Antimicrobial activity against methicillin-resistant Staphylococcus aureus ATCC 33591 assessed as bacterial growth inhibitions by CLSI protocol based microdilution method; format: functional
Enterococcus faecalis [7] = experiment: Antibiofilm activity against Enterococcus faecalis ATCC 29212 assessed as inhibition of biofilm formation at 2 times MIC after 24 hrs by crystal violet staining based assay relative to control; format: functional; set-up: scale not given: the % may be the effect or the level left
Procedure, shortened: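 Overnight culture brought to 0.5 McFarland in PBS, diluted 1:100 in CAMHB with 1% glucose. Inhibition: cells plus compound (in DMSO) at 2x, 1x, 0.5xMIC, 24 h at 35 °C, triplicate. Destruction: 24 h biofilm grown without drug, washed, fresh medium with compound, further 24 h. Then washed, dried, 0.1% crystal violet, solubilized in 33% acetic acid, OD 620 nm. Controls are DMSO-only and broth-only wells.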

Enterococcus faecalis [8] = experiment: Antimicrobial activity against vancomycin-susceptible Enterococcus faecalis ATCC 29212 assessed as bacterial growth inhibitions by CLSI protocol based microdilution method
[9] = system: Staphylococcus epidermidis; experiment: Antimicrobial activity against methicillin-resistant Staphylococcus epidermidis ATCC 700296 assessed as bacterial growth inhibitions by CLSI protocol based microdilution method; format: functional
Staphylococcus aureus [10] = experiment: Antibacterial activity against methicillin resistant Staphylococcus aureus ATCC 700699 persisters assessed as reduction in viability at 64 times MIC by colony counting method; format: functional, organism-based
Procedure, shortened: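 Stationary-phase S. aureus from overnight CAMHB culture (35 °C, 200 rpm), washed thrice in PBS, diluted to ~5 × 10^8 CFU/ml. Incubated with antibiotic at 35 °C, 200 rpm. Aliquots taken at set times, washed, serially diluted in PBS, drop-plated (6 × 6) on TSA with 5% sheep blood. Colonies counted after 18–20 h at 35 °C. Triplicates.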

Molecule | inhibition (Staphylococcus aureus [1]) [%] | MIC (Staphylococcus aureus [2]) [µg/mL] | MIC (Staphylococcus aureus [3]) [µg/mL] | MIC (Enterococcus faecium) | MIC (Staphylococcus aureus [4]) [µg/mL] | MIC (Bacillus subtilis) [µg/mL] | MIC (Staphylococcus aureus [5]) [µg/mL] | MIC (Staphylococcus aureus [6]) [µg/mL] | Activity (Enterococcus faecalis [7]) [%] | MIC (Enterococcus faecalis [8]) [µg/mL] | MIC [9] [µg/mL] | Activity (Staphylococcus aureus [10])
CC(=O)NC[C@H]1CN(c2ccc(N3CCOCC3)c(F)c2)C(=O)O1 | 70.7 |  |  |  |  |  |  |  |  |  |  | 
O=C(O)c1ccc(-n2cc(CNc3cc(Cl)c(F)c(Cl)c3F)c(-c3ccc(C(F)(F)F)cc3)n2)cc1 |  | 0.78 (≈ 1.44 µM) | 0.78 (≈ 1.44 µM) | 0.78 µg/mL (≈ 1.44 µM) | 0.78 (≈ 1.44 µM) | 0.78 (≈ 1.44 µM) | 0.78 (≈ 1.44 µM) | 0.78 (≈ 1.44 µM) | 80 | 0.78 (≈ 1.44 µM) | 0.78 (≈ 1.44 µM) | 
GENTAMICIN |  |  |  |  |  |  |  |  |  |  |  | inactive
O=C(O)c1ccc(-n2cc(CNc3ccc(F)c(Cl)c3F)c(-c3ccc(C(F)(F)F)cc3)n2)cc1 |  | 1.56 (≈ 3.07 µM) | 1.56 (≈ 3.07 µM) | 1.56 µg/mL (≈ 3.07 µM) | 1.56 (≈ 3.07 µM) | 0.78 (≈ 1.54 µM) | 1.56 (≈ 3.07 µM) | 1.56 (≈ 3.07 µM) |  | 6.25 (≈ 12.3 µM) | 1.56 (≈ 3.07 µM) | 
N#Cc1ccc(NCc2cn(-c3ccc(C(=O)O)cc3)nc2-c2ccc(C(F)(F)F)cc2)cc1C(F)(F)F |  | 0.78 (≈ 1.47 µM) | 1.56 (≈ 2.94 µM) | 6.25 µg/mL (≈ 11.8 µM) | 1.56 (≈ 2.94 µM) | 0.78 (≈ 1.47 µM) | 1.56 (≈ 2.94 µM) | 0.78 (≈ 1.47 µM) |  | 12.5 (≈ 23.6 µM) | 3.12 (≈ 5.88 µM) | 
O=C(O)c1ccc(-n2cc(CNc3ccc(Cl)c(Cl)c3F)c(-c3ccc(C(F)(F)F)cc3)n2)cc1 |  | 0.78 (≈ 1.49 µM) | 0.78 (≈ 1.49 µM) | 0.78 µg/mL (≈ 1.49 µM) | 0.78 (≈ 1.49 µM) | 0.78 (≈ 1.49 µM) | 0.78 (≈ 1.49 µM) | 0.78 (≈ 1.49 µM) |  | 1.56 (≈ 2.98 µM) | 0.78 (≈ 1.49 µM) | 
O=C(O)c1ccc(-n2cc(CNc3ccc(F)c(Cl)c3)c(-c3ccc(C(F)(F)F)cc3)n2)cc1 |  | 0.78 (≈ 1.59 µM) | 0.78 (≈ 1.59 µM) | 1.56 µg/mL (≈ 3.18 µM) | 0.78 (≈ 1.59 µM) | 0.78 (≈ 1.59 µM) | 1.56 (≈ 3.18 µM) | 0.78 (≈ 1.59 µM) |  | 6.25 (≈ 12.8 µM) | 3.12 (≈ 6.37 µM) | 
O=C(O)c1ccc(-n2cc(CNc3cc(Cl)c(O)c(Cl)c3)c(-c3ccc(C(F)(F)F)cc3)n2)cc1 |  | 50 (≈ 95.7 µM) | 50 (≈ 95.7 µM) | inactive | 50 (≈ 95.7 µM) | 12.5 (≈ 23.9 µM) | 50 (≈ 95.7 µM) | 50 (≈ 95.7 µM) |  | 50 (≈ 95.7 µM) | 50 (≈ 95.7 µM) | 
